Test system: MS2 coat protein
Test: apparent Kd, MS2 coat protein; higher = weaker binding; RNA-MaP array; FMN 200 µM where present
Outline: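 Green signal from SNAP-549-labelled MS2 coat protein was normalised to red-channel RNA signal and to the median Fmax of control clusters. The protein was titrated from 0.7 or 1.5 nM, doubling to 3 µM, without and then with constant ligand, over designs transcribed by stalled E. coli RNA polymerase on Illumina sequencing-chip clusters, in 100 mM Tris-HCl pH 7.5, 80 mM KCl, 4 mM MgCl2, BSA, DTT, yeast tRNA and Tween-20. The apparent Kd is the median of filtered per-cluster binding-curve fits.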

[1] = designed as: OFF switch for flavin mononucleotide, no ligand
[2] = ligand present: flavin mononucleotide, designed as: OFF switch for flavin mononucleotide
[3] = designed as: ON switch for flavin mononucleotide, no ligand
[4] = ligand present: flavin mononucleotide, designed as: ON switch for flavin mononucleotide

| Sequence | apparent Kd [1] | apparent Kd [2] | apparent Kd [3] | apparent Kd [4] |
| --- | --- | --- | --- | --- |
| AGAUUUCAUGAGGAUAUCGUAUUAGAUUUAUUGCGAGAAGGCAUGACAUGAGGAUCACCCAUGUAGUGUUGGUU | 49.3 nM | 96.6 nM |  |  |
| GGUCCAUUAUGAGGAUAUGGCACCUUAUUGGUGCCAGAAGGCAUGUCUAUAGACAUGAGGAUCACCCAUGUAAUAAAUUGGACC |  |  | 494 nM | 50.5 nM |
| CGUCCGUGGGUAGUGAUCGUACAUGAGGAUCACCCAUGUGAGAAGGAUAUGCAUGCACAUGGACAGCAGAAGGUCUCAUAACAA | 69.4 nM | 353 nM |  |  |
| ACGACGAAAAUCGAACGAUGUAGCAGAAGGACAUGAGGAUCACCCAUGUAAAAUGUAACAGCCAUGUAGGAUAUGCUACAUCGA | 40.9 nM | 272 nM |  |  |
| UGGUACAUCGGAGGAUAUCAUGUGAAAACAUGAGGAUCACCCAUGUCGAUGGAGACAUCGGAGAUUGAGAAGGCCGAUGUACCU |  |  | 1470 nM | 49.9 nM |
| GAGGUAUUCGUAGGAUAUCCGUCGCCACCGUGUGGAGAAGGACGAACAUGAGGAUCACCCAUGUAUCAUGGUGUGGACGCUGUC | 61.8 nM | 61.7 nM |  |  |
| UUCUUACAUGAGGAUCACCCAUGUGUUGUCGUGGGAGGAUAUCCUUGUUCGGUGGCGUUGGGAGAAGGCCUAUGUU |  |  | 39.3 nM | 73.2 nM |
| CUAGACAUAUCAGGAUAUCAUCGCGUGGAUUAACCCUGUGAUUACAUGAGGAUCACCCAUGUGCUUGAGAAGGGAUUACUAUUU | 35.7 nM | 145 nM |  |  |
| CGUAGGAUCCAGAAGGCAUGUACAUGAGGAUCACCCAUGUCGAUAGACAUGAGGAUAUGGAUCCUACGAAAAGUGCGAAAGCAC |  |  | 17.1 nM | 5.16 nM |
| GUGAGGUCAGGAUAUGCAUGGCGGGACUUGCGUCGUGGCGUGGAGAAGGGACAUGAGGAUCACCCAUGUGGAGU | 87.6 nM | 49.5 nM |  |  |
| AGGAACAUGAGGAUCACCCAUGUUAGAGACCUCAUGCGAUGUAGAAGGAUAAUCCGAGAAGAGGUAUAGGAUAUACAUGAGAAA | 208 nM | 171 nM |  |  |
| CGCACACAUGAGGAUCACCCAUGUGAGGAUAUCAUGCUUCGUAGUAAACUACGAAGUGUGAGAAGGCACAUGUC | 31.2 nM | 102 nM |  |  |
| GUAGAGUCAGGAUAUACAAGAUCGAAAGAUCGAAGAUCCAUACAUGAGGAUCACCCAUGUAGAAGGGACUCUAC | 17.1 nM | 35.8 nM |  |  |
| GUGUACAGAGGAUAUACACGAAUCUAGCGAAGCUAGGUUUGACAUGAGGAUCACCCAUGUAGAAGGCUGUACAC | 16.1 nM | 24.2 nM |  |  |
| GGUGGCGUGAUAACGCUAGAUAUAACAUGAGGAUCACCCAUGUAGGAUAUCCCGCCGAGAGGGCGGGAGAAGGACAACCAAUGG | 40.9 nM | 34 nM |  |  |
| AUAAACAUGAGGAUCACCCAUGUGAGAAGGCGCAUUACUAUAUUUAUACACUUUAAUACUAACAGCGAGGAUAUCACCUCAUAA | 15.8 nM | 24.7 nM |  |  |
| UAAAUUUACAAGAAGGCUAACAUGAGGAUCACCCAUGUUGUACAUGGAUAUAGAGGAUAUUGCUAAUAAUUAUUUAUCAUAAUU | 24.2 nM | 19.5 nM |  |  |
| CUCAAACAUGAGGAUCACCCAUGUGUUGUCAUGGGAGGAUAUCUAAGUUCAUUGUAUUCGGGAGAAGGCCUAUGUC |  |  | 503 nM | 46.5 nM |
| CCUCUUGGGCAAGGAUAUCCUGCGCGGUUCCGGUUCGUGUCUGUCACAUGAGGAUCACCCAUGUGGGAGAAGGUGCCUGCGGUC | 17.9 nM | 24.2 nM |  |  |
| CCGUCACAUGAGGAUCACCCAUGUCAGGAUAUCUAUCAUAGCAUCGAAAGAUGCGGGUAGAGAAGGGACUAUCC |  | 22.6 nM |  |  |
| AAUUAAUUGUAGAAGGUACUUAAUUAUGAUAUGUAAGGAUAUACGAUAUUAUAACGACAUGUAUGACAUGAGGAUCACCCAUGU |  |  | 11.2 nM | 8.4 nM |
| CUUUUGUGAGGAUAUCAGUAGUAAAAUAAUAAAAUUACUACUGAGAAGGCACAUGAGGAUCACCCAUGUUCCUC | 32.5 nM | 174 nM |  |  |
| UGUUACUAGUAAGGAUAUACUUGCAAUAAGCUUGUAGAAGGUACAGUCUUUUGUAUAACAUGUUUACAUGAGGAUCACCCAUGU |  |  | 10.6 nM | 9.66 nM |
| AAGAAGUCAGGAUAUCCAUGGCGGCACUUGCGUGGUGGCGUGGAGAAGGGACAUGAGGAUCACCCAUGUAAAGC | 47.1 nM | 32.8 nM |  |  |
| UAUAUAUAGGCAGGAUAUACAUGUAUAUAUAAUAUAUUAUAUAAUAUUACAUGAGGAUCACCCAUGUAGAAGGGCCAUAAUAUA | 48.3 nM | 66.9 nM |  |  |
| GCCAGUUAUGUAGGAUAUGCGCAGCGAGCCUGAGCAGAAGGACAUGAGGAUCACCCAUGUGUUGCGGUUUGAGUACUAAUCGCU | 24.3 nM | 134 nM |  |  |
| CCAGAAUAGAAGGAUAUCGUGCUAUAGAGCGGAUGAGAAGGUCUGACAUGAGGAUCACCCAUGUGCACUUCAUG | 103 nM | 320 nM |  |  |
| UUUUACAUAGGAUAUAGUUUCUUUUACAUGAGGAUCACCCAUGUUUCUCUUCUCUCUCUUCUAGAAGGAUGUUUCU | 34.8 nM | 31.4 nM |  |  |

| Sequence | apparent Kd [1] | apparent Kd [2] | apparent Kd [3] | apparent Kd [4] |
| --- | --- | --- | --- | --- |
| GGAUAGGACAGAGGAUAUACGUGCUAGAGAUACCAGCAAAAUUUCCUCACAUGAGGAUCACCCAUGUAGAAGGCUGUCCUAUCG | 31.9 nM | 558 nM |  |  |
| CGGCGUUGUCGAGAGGAUAUGCGGUGAUGGACAUGAGGAUCACCCAUGUUAGCGAUAGCAUUACGGUAGAAGGCUCUACAGCUGC |  |  | 65 nM | 17 nM |
| GGACGUCACAUUUACAUGAGGAUCACCCAUGUCUCUUGACAUGAGGAUAUGUAUACUAAUUGUAUACAGAAGGCAUGGACGUCC |  |  | 1010 nM | 168 nM |
| AACCUACAUGAGGAUCACCCAUGUAUCUGAGGCACAGGAUAUCGACAGGCAAGACACCUGCGAGAAGGGUGACCUC |  |  | 94 nM | 39.9 nM |
| UGAGCAUGAGGAUAUACUUGGCGACCGUGAGGUCGAGGUUUACAUGAGGAUCACCCAUGUAGAAGGCAUGUUCU | 18.7 nM | 52.6 nM |  |  |
| AUACAUGAGGAUCACCCAUGUAAUUAAUUAACUUGUAAGAUCAAGGAUAUCAGCUCGAAUAGAGCUGAGAAGGUGAUCACAUGU |  |  | 179 nM | 220 nM |
| GCUGACGAUGUAGGAUAUCAGUAUAAUAAAUACUGAGAAGGACAUGAGGAUCACCCAUGUACUCAACGUCAGCAGAGGAAACUC | 17.8 nM | 22.5 nM |  |  |
| UUAAUUAUACAAGGAUAUCUAUUGUUCUUUCGACUUACAUGAGGAUCACCCAUGUUAAUAUAUAUAGAGAAGGUGUAUUUUCAG |  |  | 43.3 nM | 25.4 nM |
| ACAAAUGGAGGAUAUACAUGAGGAUCACCCAUGUUUAUCCUACAUAUGUGAUAAUCAUGUAGAAGGCCAUAUGA | 16.5 nM | 12.5 nM |  |  |
| AAUAAUUAGUAAGGAUAUACUAGUGAUUAGCUUGUAGAAGGUACAGUCUUAUGUAUAACAAAUUAACAUGAGGAUCACCCAUGU |  |  | 8.8 nM | 8.1 nM |
| GCAGCAAUUUAAAACAUGAGGAUCACCCAUGUCGAGAGAUAUGAGGAUAUGCAUCGGAUGAAGAUGCAGAAGGCAUUGUGCUGC |  |  | 24.8 nM | 7.68 nM |
| GGGUACAUCGGAGGAUAUCAUGUAAACACAUGAGGAUCACCCAUGUCGAUGGAGACAUCGGAGAUUGAGAAGGCCGAUGUACCG |  |  | 111 nM | 7.62 nM |
| ACGACGAAAGUCGAACGAUGUAGCAGAAGGACAUGAGGAUCACCCAUGUAAAAUGUAACAGCCAUGUAGGAUAUGCUACAUCGA | 31.3 nM | 238 nM |  |  |
| GGGUAGUGAGGAUAUCGUUGUUAGGAGGAGUAGGUAGGAGGCGAGAAGGCACAUGAGGAUCACCCAUGUAUGAG | 29.2 nM | 30.4 nM |  |  |
| GUUGCACAAGUUAACAUGAGGAUCACCCAUGUCAAAAGACAUGAGGAUAUGGAUCUGAAGAAGAUCCAGAAGGCAUAAUGCUAA |  |  | 796 nM | 117 nM |
| GCACUUAGAGAGGUACCGUUACGAACAUGAGGAUCACCCAUGUAGGAUAUGCUAAUAGUAUUGAAGCAGAAGGACACUAAGUGC | 7.21 nM | 30.4 nM |  |  |
| CGAUAUUAUGCAGGAUAUCUAUCUUGAAUGAGGAGAGAAGGGCAUAGGGAGACAUAAGCCUUAUUACAUGAGGAUCACCCAUGU | 11.2 nM | 9.38 nM |  |  |
| CGGACGUCAGGAUAUCUGAUGUCUAACUUCGGUUAGACAUCAGAGAAGGGACAUGAGGAUCACCCAUGUCCGAG | 22.2 nM | 16.9 nM |  |  |
| UCAUUGAUUGUGAGGAUAUCGAUGUGAUGGAUUGUCGAGAAGGCACAUGAGGAUCACCCAUGUGGGUGUGGGCU | 864 nM | 454 nM |  |  |
| AAGUAUGGAGGAUAUACAUGGAUAUACAUUCAUGUGGACCUACAUGAGGAUCACCCAUGUAGAAGGCCAUAAUA | 30.7 nM | 16.6 nM |  |  |
| AGGAAGUUAGGAUAUGCUGCUCGUCACUUGCGUGAUGAGUAGCAGAAGGGACAUGAGGAUCACCCAUGUAAAAA | 44.2 nM | 22.7 nM |  |  |
| UUUGAUUAUGUGAGGAUAUACUGUUUGUAUUGAUUGUAGAAGGUACAUGAGGAUCACCCAUGUUUUGUAUUUAU | 18.6 nM | 19.4 nM |  |  |
| GUCAGCUCGUGAGGAUAUACAACACUGCUUCGGCAGUGUAUUAAGAUCACAUGAGGAUCACCCAUGUAGAAGGCACGGGCUGAU | 14 nM | 323 nM |  |  |
| CCGCGACACGAAGGAUAUGUGGGUGGUAGUCUGUGCUCCGCCUACAUGAGGAUCACCCAUGUAUCACAGAAGGUCGGACGUCGA |  |  | 26.7 nM | 125 nM |
| ACAUGAGGAUCACCCAUGUUCACAUAGGAUAUUGAUUAUAUUGGUUUUUGAAUAGUAAUUAACCUCAAGAAGGAUGCCUGAUCU |  |  | 11.6 nM | 9.34 nM |
| GUUUACCGAGGAUAUACAUGAGGAUCACCCAUGUUCCUAAUAAACAUCGGUUCAGCGUGUAGAAGGCGGACCUA | 22.5 nM | 53.9 nM |  |  |
| UGGUACUAGGGAGGAUAUGGGAAGAUACAUGAGGAUCACCCAUGUUUAUGAAUGCCGAGAGGCAACUAGAAGGCCCUAGUACCU |  |  | 292 nM | 13 nM |
